In the array DNA melting data of Ke et al. (doi:10.1101/2024.01.08.574731):

Legend:
[1] = folding enthalpy; higher = less favourable; fluorescence melt of hairpins on a sequencing array, two-state fit; settings: sodium 0.088 M
Procedure, shortened: (§1)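 Folding enthalpy and melting temperature come from bootstrapped two-state fits to Cy3 fluorescence of library hairpins carrying annealed Cy3 and quencher oligos on a sequenced MiSeq flow cell. Imaging was done in 50 mM Na-HEPES pH 8.0, 25 mM NaCl, stepping by 2.5 °C up to 60 °C, and signals were normalised to pre-quench Cy3 and to control constructs. Results of four replicates were combined by inverse variance, and fitted temperatures were raised by 9.35 °C to match UV melts.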

[2] = melting temperature; fluorescence melt of hairpins on a sequencing array, two-state fit, raised by 9.35 °C to match UV melts; settings: sodium 0.088 M
Procedure, shortened: as §1

| Sequence | folding enthalpy [1] [kcal/mol] | Tm [2] [°C] |
| --- | --- | --- |
| GGCAGCGGAAACACTGCC (((((.(....).))))) | -41 | 55.1 |
| GGCAGGGAAACCTGCC ((((((....)))))) | -30.2 | 69.3 |
| GGCAGGTCGAAAGACGCC (((..(((....)))))) | -24 | 53.5 |
| GGCAGTCGAAAGACGGCC (((.(((....))).))) | -36.4 | 67.8 |
| GGCATACCGAAAGGTGCC (((..(((....)))))) | -39.5 | 53.3 |
| GGCATAGGAAACCATGCC (((((.(....).))))) | -30 | 48.7 |
| GGCATCCCGAAAGGGGCC (((..(((....)))))) | -18.9 | 52.3 |
| GGCATCGAAAGATATGCC ((((((....)))..))) | -28.1 | 47.5 |
| GGCATCGAAAGATGAGCC ((((((....)))..))) | -17 | 44.1 |
| GGCATCGAAAGATTGGCC ((((((....)))..))) | -22.2 | 44.2 |
| GGCATGCCGAAAGGCGCC (((..(((....)))))) | -16 | 57.5 |
| GGCATGGGAAACTGTGCC ((((..(....)..)))) | -29.8 | 48.2 |
| GGCATTACGAAAGTAGCC (((..(((....)))))) | -21.8 | 43.1 |
| GGCATTGAAAAATGCC ((((((....)))))) | -36.2 | 61.5 |
| GGCATTGGAAACAATACC ((.((((....)))).)) | -25.4 | 36.6 |
| GGCATTGGAAACAGTGTC (.((.((....)).)).) | -17 | 31.9 |
| GGCATTGGAAACGATGCC (((((.(....).))))) | -42.5 | 55.6 |
| GGCATTTCGAAAGAAGCC (((..(((....)))))) | -20.2 | 34.4 |
| GGCCAACGAAAGTTGCC (((.(((....)))))) | -20 | 54.3 |
| GGCCACCGAAAGGTCGCC (((.(((....))).))) | -49.2 | 53.3 |
| GGCCACCGAAAGGTTGCC (((.(((....))).))) | -44.3 | 58.1 |
| GGCCACGAAAGTGATGCC ((((((....)))..))) | -27.6 | 51 |
| GGCCACGAAAGTGCAGCC ((((((....)))..))) | -19.9 | 49.9 |

| Sequence | folding enthalpy [1] [kcal/mol] | Tm [2] [°C] |
| --- | --- | --- |
| GGCCACGAAAGTGTAGCC ((((((....)))..))) | -25 | 53.1 |
| GGCCACGAAAGTGTCGCC ((((((....)))..))) | -21.3 | 50 |
| GGCCACGGAAACACGGCC ((((..(....)..)))) | -32.5 | 47.8 |
| GGCCACGGAAACGCGGCC ((((.((....)).)))) | -40.4 | 66.5 |
| GGCCACGGAAACGTAGCC (((.(((....))).))) | -28 | 50.8 |
| GGCCACGGAAACGTGGTC (.(((((....))))).) | -25.7 | 64.9 |
| GGCCAGCGAAAGCTAGCC (((.(((....))).))) | -29.6 | 56.4 |
| GGCCAGTCGAAAGACGCC (((..(((....)))))) | -18.2 | 50.1 |
| GGCCATCGAAAGATGCC (((.(((....)))))) | -19.8 | 54.9 |
| GGCCATGGAAACACGGCC ((((.((....)).)))) | -45.4 | 51.7 |
| GGCCCAACGAAAGTTGCC (((..(((....)))))) | -13.9 | 32.5 |
| GGCCCACGAAAGTGGCC (((.(((....)))))) | -17.8 | 65.4 |
| GGCCCAGCGAAAGCTGCC (((..(((....)))))) | -8.49 | 36 |
| GGCCCAGGAAACCGGACC ((.((.(....).)).)) | -27.4 | 33.5 |
| GGCCCAGGAAACCGGGCC (((((.(....).))))) | -42.2 | 63.5 |
| GGCCCCGAAAGGGATGCC ((((((....)))..))) | -22.2 | 56.8 |
| GGCCCCGAAAGGGCTGCC ((((((....)))..))) | -15.1 | 68.2 |
| GGCCCCGGAAACAGGGCC (((((.(....).))))) | -43.7 | 58.2 |
| GGCCCCGGAAACGGAGCC (((.(((....))).))) | -31.1 | 56.6 |
| GGCCCGCCGAAAGGCGCC (((..(((....)))))) | -7.51 | 38 |
| GGCCCGGGAAACCGGACC ((.((((....)))).)) | -29.3 | 57.5 |
| GGCCCTCGAAAGAGCGCC (((.(((....))).))) | -35.2 | 51.6 |
| GGCCCTCGAAAGAGGCC (((.(((....)))))) | -21.3 | 58.4 |

| Sequence | folding enthalpy [1] [kcal/mol] | Tm [2] [°C] |
| --- | --- | --- |
| GGCCCTGGAAACAGGACC ((.((((....)))).)) | -35.3 | 51 |
| GGCCGAGGAAACCCAGCC (((.(.(....).).))) | -11.8 | 29.6 |
| GGCCGCCCGAAAGGGGCC (((..(((....)))))) | -15 | 62 |
| GGCCGCCGAAAGGCGCC (((.(((....)))))) | -12.8 | 68.2 |
| GGCCGCGAAAGCGGGGCC ((((((....)))..))) | -12.7 | 63.6 |
| GGCCGCGAAAGCGTCGCC ((((((....)))..))) | -16.7 | 55.9 |
| GGCCGGCGAAAGCCGCC (((.(((....)))))) | -12 | 65.3 |
| GGCCGTCGAAAGACCGCC (((.(((....))).))) | -42.5 | 53 |
| GGCCTACGAAAGTACGCC (((.(((....))).))) | -26.4 | 47.4 |
| GGCCTAGAAATAGGCC ((((((....)))))) | -34.9 | 62.8 |
| GGCCTAGGAAACCAGGCC (((((.(....).))))) | -49.6 | 53.9 |
| GGCCTAGGAAACTAGGCC (((((((....))))))) | -32.8 | 68.6 |
| GGCCTCACGAAAGTGGCC (((..(((....)))))) | -21.9 | 53.7 |
| GGCCTCGAAAGAGCAGCC ((((((....)))..))) | -22.3 | 47.6 |
| GGCCTCGAAAGAGTGGCC ((((((....)))..))) | -36.6 | 54.4 |
| GGCCTCGGAAACGGGGCC ((((.((....)).)))) | -35.3 | 66.6 |
| GGCCTCGGAAACGGGGTC (.((.((....)).)).) | -37.2 | 48.6 |
| GGCCTGGGAAACCGGGTC (.((.((....)).)).) | -27.7 | 49 |
| GGCCTGGGAAACTAGGCC (((((.(....).))))) | -49.7 | 59.2 |
| GGCCTTCGAAAGAACGCC (((.(((....))).))) | -30.7 | 44.4 |
| GGCCTTGGAAACAAGACC ((.((((....)))).)) | -29.1 | 44.7 |
| GGCGAAGGAAACCTCGCC (((((.(....).))))) | -46.7 | 55.3 |
| GGCGAAGGAAACTCCGCC ((((.((....)).)))) | -34.4 | 51.1 |

| Sequence | folding enthalpy [1] [kcal/mol] | Tm [2] [°C] |
| --- | --- | --- |
| GGCGAAGGAAACTTCACC ((.((((....)))).)) | -32.8 | 42.6 |
| GGCGAAGGAAACTTTGCC (((.(((....))).))) | -35.8 | 53.2 |
| GGCGAATCGAAAGATGCC (((..(((....)))))) | -22.5 | 46.1 |
| GGCGACACGAAAGTGGCC (((..(((....)))))) | -15.1 | 53.1 |
| GGCGACGAAAGTCACGCC ((((((....)))..))) | -27.4 | 54.1 |
| GGCGACGAAAGTCCGCC ((((((....))).))) | -32.2 | 63.6 |
| GGCGACGAAAGTCGTGCC ((((((....)))..))) | -12.7 | 51.2 |
| GGCGACGAAAGTCTGCC ((((((....))).))) | -36.6 | 59.2 |
| GGCGACGGAAACGCCACC ((.(.((....)).).)) | -16.9 | 46 |
| GGCGAGGGAAACCCCGCC ((((.((....)).)))) | -46.8 | 57.9 |
| GGCGATCGAAAGATGGCC (((.(((....))).))) | -47.6 | 57.6 |
| GGCGATGGAAACACCGCC ((((.((....)).)))) | -51.7 | 54 |
| GGCGATGGAAACGTCGCC (((((.(....).))))) | -48.7 | 64.6 |
| GGCGATGGAAACGTCGTC (.(((.(....).))).) | -39.5 | 46.2 |
| GGCGATGGAAACGTTGCC (((.(.(....).).))) | -37.6 | 44.9 |
| GGCGCACCGAAAGGTGCC (((..(((....)))))) | -6.69 | 47.5 |
| GGCGCAGGAAACTGCACC ((.((((....)))).)) | -29.9 | 54.4 |
| GGCGCATCGAAAGATGCC (((..(((....)))))) | -9.42 | 45.2 |
| GGCGCCACGAAAGTGGCC (((..(((....)))))) | -6.73 | 48.8 |
| GGCGCCCGAAAGGGGCC (((.(((....)))))) | -17.2 | 67.4 |
| GGCGCCGAAAGGCCAGCC ((((((....)))..))) | -21.1 | 61 |
| GGCGCCGAAAGGCGTGCC ((((((....)))..))) | -9.73 | 54.2 |
